# The source made the active and inactive calls. The rule behind the calls is not given here.
# How the values were obtained:
# [1] = system: RAW264.7; assay: Antiinflammatory activity in mouse RAW264.7 cells assessed as decrease in LPS-induced IL-6 secretion at 10 microM incubated for 30 mins followed by LPS stimulation and measured after 24 hrs by ELISA relative to control; assay type: functional; conditions: RAW264.7, 24.5 h, time 1470 min
# Procedure, shortened: (§1)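 RAW264.7 cells in DMEM with 10% FBS at 37 °C, 5% CO₂; pretreated with 10 μM for 30 min, then LPS 0.5 μg/mL for 24 h. Medium TNF-α and IL-6 measured by ELISA and normalized to total protein of viable cells; percent inhibition, mean ± SD of three experiments.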
# [2] = system: RAW264.7; assay: Antiinflammatory activity in mouse RAW264.7 cells assessed as decrease in LPS-induced TNF-alpha secretion at 10 microM incubated for 30 mins followed by LPS stimulation and measured after 24 hrs by ELISA relative to control; assay type: functional; conditions: RAW264.7, 24.5 h, time 1470 min; procedure, shortened: as §1
# [3] = Cytotoxicity against human HL7702 cells assessed as cell survival rate at 10 uM incubated for 24 hrs by MTT assay; assay type: cell-based; conditions: HL7702 (L02) cells, read-out: Activity
# Procedure, shortened: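 HL-7702 human normal hepatic cells exposed to 10 μM compound for 24 h; viability measured by MTT assay and given as survival rate, mean ± SD of three experiments.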
# [4] = Octanol-water partition coefficient, logP of compound; assay type: physicochemical
# [5] = Aqueous kinetic solubility of compound at pH 7.4; assay type: physicochemical; conditions: read-out: Kinetic_solubility
# [6] = system: RAW264.7; assay: Antiinflammatory activity in mouse RAW264.7 cells assessed as decrease in LPS-induced IL-6 secretion incubated for 30 mins followed by LPS stimulation and measured after 24 hrs by ELISA; assay type: functional, cell-based; conditions: dose 1-10 µM, time 1470.0 min
# Procedure, shortened: (§2)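 RAW264.7 cells seeded at 4.0×10^5/plate overnight; pretreated at 1, 2.5, 5 or 10 μM for 30 min, then with or without LPS 0.5 μg/mL for 24 h. Medium IL-6 and TNF-α measured by ELISA and normalized to total protein; percent of LPS control, mean ± SEM of three independent experiments.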
# [7] = system: RAW264.7; assay: Antiinflammatory activity in mouse RAW264.7 cells assessed as decrease in LPS-induced TNF-alpha secretion incubated for 30 mins followed by LPS stimulation and measured after 24 hrs by ELISA; assay type: functional, cell-based; conditions: dose 1-10 µM, time 1470.0 min; procedure, shortened: as §2
# [8] = system: Mus musculus; assay: Antiinflammatory activity against LPS-induced septic shock C57BL/6 mouse model assessed as proportion of died animals at 10 mg/kg, iv administered daily before LPS administration and monitored for 7 days (reference value: 100%); assay type: functional; conditions: time 7 day
# Procedure, shortened: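 Male C57BL/6 mice, n = 10 per group, were given the test agent as its hydrochloride salt (10 mg/kg IV) or saline vehicle. LPS (20 mg/kg IP) was injected afterwards. Survival was recorded every 24 h for 7 days after LPS.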
# [9] = system: Rattus norvegicus; assay: Antiinflammatory activity against LPS-induced acute lung injury rat model assessed as reduction in lung wet/dry ratio at 10 to 20 mg/kg administered before LPS instillation and measured after 6 hrs; assay type: functional, organism-based; conditions: dose 10-20 mg/kg
# Procedure, shortened: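 Edema index in rats killed 6 h after intratracheal LPS, with pretreatment at 10 or 20 mg/kg: right upper lung lobe excised, blotted and weighed wet, then dried at 65 °C for 48 h and reweighed; wet/dry weight ratio calculated.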
# [10] = system: Rattus norvegicus; assay: Antiinflammatory activity against LPS-induced acute lung injury rat model assessed as reduction in total protein content in BALF at 10 to 20 mg/kg administered before LPS instillation and measured after 6 hrs by BCA protein assay; assay type: functional, organism-based; conditions: dose 10-20 mg/kg
# Procedure, shortened: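 Left lung lavaged with saline (3 × 1.5 mL) 6 h after intratracheal LPS in rats pretreated at 10 or 20 mg/kg; lavage spun at 1000 rpm for 10 min; supernatant protein measured by BCA assay.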
# [11] = system: Rattus norvegicus; assay: Antiinflammatory activity against LPS-induced acute lung injury rat model assessed as reduction in lung edema at 10 to 20 mg/kg administered before LPS instillation and measured after 6 hrs by hematoxylin and eosin staining based microscopic analysis; assay type: functional, organism-based; conditions: dose 10-20 mg/kg
# Procedure, shortened: (§3)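 Rats pretreated at 10 or 20 mg/kg, then intratracheal LPS; lungs taken 6 h later, fixed in 4% paraformaldehyde, paraffin-embedded, cut at 5 μm, stained with hematoxylin-eosin, and examined by light microscopy for edema, hemorrhage, cell infiltration and epithelial/endothelial damage.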
# [12] = system: Rattus norvegicus; assay: Antiinflammatory activity against LPS-induced acute lung injury rat model assessed as reduction in alveolar hemorrhage in lungs at 10 to 20 mg/kg administered before LPS instillation and measured after 6 hrs by hematoxylin and eosin staining based microscopic analysis; assay type: functional, organism-based; conditions: dose 10-20 mg/kg; procedure, shortened: as §3
# [13] = system: Rattus norvegicus; assay: (§4) Antiinflammatory activity against LPS-induced acute lung injury rat model assessed as reduction in inflammatory cell infiltration in lungs at 10 to 20 mg/kg administered before LPS instillation and measured after 6 hrs by hematoxylin and eosin staining based microscopic analysis; assay type: functional, organism-based; conditions: dose 10-20 mg/kg; procedure, shortened: as §3
# [14] = system: Rattus norvegicus; assay: as §4, with “in destruction of epithelial and endothelial” for “in inflammatory”, “cell structure” for “cell infiltration”; assay type: functional, organism-based; conditions: dose 10-20 mg/kg; procedure, shortened: as §3
# [15] = system: Rattus norvegicus; assay: Antiinflammatory activity against LPS-induced acute lung injury rat model assessed as reduction in IL-6 level in BALF at 10 to 20 mg/kg administered before LPS instillation and measured after 6 hrs by ELISA; assay type: functional, organism-based; conditions: dose 10-20 mg/kg
# Procedure, shortened: (§5)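 Rats given intratracheal LPS after pretreatment at 10 or 20 mg/kg; killed 6 h after LPS under anaesthesia; BALF and lung collected. BALF IL-6 and TNF-α measured by ELISA in BALF supernatant; serum IL-6 measured; BALF total cells counted; lung MPO activity and TNF-α immunostaining assessed.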
# [16] = system: Rattus norvegicus; assay: Antiinflammatory activity against LPS-induced acute lung injury rat model assessed as reduction in TNF-alpha level in BALF at 10 to 20 mg/kg administered before LPS instillation and measured after 6 hrs by ELISA; assay type: functional, organism-based; conditions: dose 10-20 mg/kg; procedure, shortened: as §5
# [17] = system: Rattus norvegicus; assay: Antiinflammatory activity against LPS-induced acute lung injury rat model assessed as reduction in IL-6 level in serum at 10 to 20 mg/kg administered before LPS instillation and measured after 6 hrs by ELISA; assay type: functional, organism-based; conditions: dose 10-20 mg/kg; procedure, shortened: as §5
# [18] = system: Rattus norvegicus; assay: Antiinflammatory activity against LPS-induced acute lung injury rat model assessed as decrease in neutrophil infiltration in lungs by measuring decrease in MPO activity at 10 to 20 mg/kg administered before LPS instillation and measured after 6 hrs; assay type: functional, organism-based; conditions: dose 10-20 mg/kg; procedure, shortened: as §5
# [19] = system: Rattus norvegicus; assay: Antiinflammatory activity against LPS-induced acute lung injury rat model assessed as reduction in total cells in BALF at 10 to 20 mg/kg administered before LPS instillation and measured after 6 hrs; assay type: functional, organism-based; conditions: dose 10-20 mg/kg; procedure, shortened: as §5
# [20] = system: Rattus norvegicus; assay: Antiinflammatory activity against LPS-induced acute lung injury rat model assessed as reduction in CD-68 stained macrophage numbers in lungs at 10 to 20 mg/kg administered before LPS instillation and measured after 6 hrs by immunohistochemical analysis; assay type: functional, organism-based; conditions: dose 10-20 mg/kg
# Procedure, shortened: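 Lung sections from rats given intratracheal LPS, pretreated at 10 or 20 mg/kg, killed 6 h after LPS; immunohistochemistry for the macrophage marker CD68, with CD68-positive cells counted.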
# [21] = system: Rattus norvegicus; assay: Antiinflammatory activity against LPS-induced acute lung injury rat model assessed as reduction in TNFalpha expression in lung tissue at 10 to 20 mg/kg administered before LPS instillation and measured after 6 hrs by immunohistochemical analysis; assay type: functional, organism-based; conditions: dose 10-20 mg/kg; procedure, shortened: as §5
# [22] = system: BEAS-2B; assay: Antiinflammatory activity in human BEAS-2B cells assessed as reduction in LPS-induced IL-6 mRNA expression incubated for 30 mins followed by LPS stimulation and measured after 24 hrs by qRT-PCR analysis; assay type: functional, cell-based; conditions: dose 10-20 µM, time 1470.0 min
# Procedure, shortened: (§6)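 Beas-2B cells seeded at 7.0×10^5/plate overnight at 37 °C, 5% CO₂; pretreated with 10 μM for 30 min, then LPS 1 μg/mL for 24 h. Total RNA extracted with TRIZOL; two-step SYBR Green RT-qPCR. Expressed as percent of LPS control; mean ± SEM of three independent experiments.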
# [23] = system: BEAS-2B; assay: Antiinflammatory activity in human BEAS-2B cells assessed as reduction in LPS-induced IL-1beta mRNA expression incubated for 30 mins followed by LPS stimulation and measured after 24 hrs by qRT-PCR analysis; assay type: functional, cell-based; conditions: dose 10-20 µM, time 1470.0 min; procedure, shortened: as §6
# [24] = system: BEAS-2B; assay: Antiinflammatory activity in human BEAS-2B cells assessed as reduction in LPS-induced TNFalpha mRNA expression incubated for 30 mins followed by LPS stimulation and measured after 24 hrs by qRT-PCR analysis; assay type: functional, cell-based; conditions: dose 10-20 µM, time 1470.0 min; procedure, shortened: as §6
# [25] = system: BEAS-2B; assay: Antiinflammatory activity in human BEAS-2B cells assessed as reduction in LPS-induced VCAM-1 mRNA expression incubated for 30 mins followed by LPS stimulation and measured after 24 hrs by qRT-PCR analysis; assay type: functional, cell-based; conditions: dose 10-20 µM, time 1470.0 min; procedure, shortened: as §6
# [26] = Chemical stability of compound in PBS buffer containing 5% DMSO at pH 7.4 measured every 5 mins for 25 mins by UV-Vis absorption spectral analysis; assay type: physicochemical; conditions: pH 7.4, 25 min
# Procedure, shortened: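 Compound diluted from 1 mM stock in phosphate buffer pH 7.4 containing 5% DMSO; UV-visible spectra recorded from 250 to 600 nm at 25 °C in a 1 cm quartz cuvette, every 5 min for 25 min.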
# [27] = system: RAW264.7; assay: Cytotoxicity against mouse RAW264.7 cells assessed as cell survival rate at 10 uM; assay type: cell-based; conditions: raw264.7, 10 µM
smiles,measurement,setting,value
C=CCc1cc(/C=C2\CN(C3CC3)C/C(=C\c3ccc(N4CCCC4)cc3)C2=O)ccc1O,inhibition at 10 µM,[1],49.9%
same,inhibition at 10 µM,[2],17.6%
same,"viability at 24 h, 10 µM",[3],95.5%
same,logP,[4],4.33
C=CCc1cc(/C=C2\CN(C3CC3)C/C(=C\c3ccc(N4CCOCC4)cc3)C2=O)ccc1O,inhibition at 10 µM,[1],59.8%
same,inhibition at 10 µM,[2],8.19%
same,"viability at 24 h, 10 µM",[3],94.3%
same,logP,[4],3.21
same,solubility kinetic,[5],19.4 mg/mL
C=CCc1cc(/C=C2\CN(C3CC3)C/C(=C\c3ccc(N4CCN(C)CC4)cc3)C2=O)ccc1O,inhibition at 10 µM,[1],83.3%
same,inhibition at 10 µM,[2],43.8%
same,"viability at 24 h, 10 µM",[3],90.3%
same,logP,[4],3.48
same,solubility kinetic,[5],22.5 mg/mL
same,inhibition,[6],Dose-dependent effect
same,inhibition,[7],Dose-dependent effect
same,Activity,[8],50%
same,Activity,[9],Active
same,Activity,[10],Active
same,Activity,[11],Active
same,Activity,[12],Active
same,Activity,[13],Active
same,Activity,[14],Active
same,Activity,[15],Active
same,Activity,[16],Active
same,Activity,[17],Active
same,Activity,[18],Active
same,Activity,[19],Active
same,Activity,[20],Active
same,Activity,[21],Active
same,Activity,[22],Dose-dependent effect
same,Activity,[23],Dose-dependent effect
same,Activity,[24],Dose-dependent effect
same,Activity,[25],Dose-dependent effect
same,Stabilty,[26],Stable
C=CCc1cc(/C=C2\CNC/C(=C\c3ccc(O)c(CC=C)c3)C2=O)ccc1O,inhibition at 10 µM,[1],44.4%
same,"viability at 24 h, 10 µM",[3],77.9%
same,Activity,[27],Non-Toxic
C=CCc1cc(/C=C2\CN(CCC)C/C(=C\c3ccc(O)c(CC=C)c3)C2=O)ccc1O,inhibition at 10 µM,[1],76.1%
same,"viability at 24 h, 10 µM",[3],75.2%
same,Activity,[27],Non-Toxic
C=CCc1cc(/C=C2\CN(C(=O)c3c(Cl)cccc3Cl)C/C(=C\c3ccc(O)c(CC=C)c3)C2=O)ccc1O,inhibition at 10 µM,[1],79.6%
same,"viability at 24 h, 10 µM",[3],79.6%
same,Activity,[27],Non-Toxic
C=CCc1cc(/C=C2\CN(C3CC3)C/C(=C\c3ccc(O)c(CC=C)c3)C2=O)ccc1O,inhibition at 10 µM,[1],77.5%
same,inhibition at 10 µM,[2],39.5%
same,"viability at 24 h, 10 µM",[3],76.2%
same,inhibition,[6],Dose-dependent effect
same,inhibition,[7],Dose-dependent effect
same,Stabilty,[26],Stable
same,Activity,[27],Non-Toxic
C=CCc1cc(/C=C2\CN(C(=O)c3ccc(C)cc3)C/C(=C\c3ccc(O)c(CC=C)c3)C2=O)ccc1O,inhibition at 10 µM,[1],81.5%
same,"viability at 24 h, 10 µM",[3],70.1%
same,Activity,[27],Non-Toxic
C=CCc1cc(/C=C/C(=O)/C=C/c2ccc(O)c(CC=C)c2)ccc1O,inhibition at 10 µM,[1],59.6%
same,inhibition at 10 µM,[2],7.15%
same,"viability at 24 h, 10 µM",[3],73.3%
same,Stabilty,[26],Stable
same,Activity,[27],Non-Toxic
